MrgX1 agonist – activates human MrgX1 receptor signaling; 310,000 compounds, 0.44% hits; B-score at 10 µM; AID 588627; Q96LB2; MrgX1-HEK293 cells, Fluo-4 calcium fluorescence, agonist mode; active compounds read high;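 active means calcium response B-score plate-corrected fluorescence ratio at least 3 library SD, with starting fluorescence B-score inside 5 SD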
Target sequence (Q96LB2 whole entry, looked up): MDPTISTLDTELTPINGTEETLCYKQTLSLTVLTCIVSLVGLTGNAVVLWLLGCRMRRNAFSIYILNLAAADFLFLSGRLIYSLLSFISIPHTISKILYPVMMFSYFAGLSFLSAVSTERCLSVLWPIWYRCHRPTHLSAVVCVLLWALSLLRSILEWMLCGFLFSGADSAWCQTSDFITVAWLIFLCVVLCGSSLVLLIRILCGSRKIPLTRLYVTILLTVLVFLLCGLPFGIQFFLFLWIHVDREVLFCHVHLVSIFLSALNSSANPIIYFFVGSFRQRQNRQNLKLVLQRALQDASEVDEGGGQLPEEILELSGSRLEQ
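Material: MrgX1-expressing HEK293 cells; input: 15,000 cells per well; doses: test compound given as first of three sequential additions; schedule: overnight plating before 1 h dye loading; technique: Fluo-4 NW calcium-flux fluorescence, kinetic read; evaluation: baseline-normalised fluorescence change ratio, B-scored; control set: plate-wise positive and negative controls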
RGS4 pot – potentiators or activators of RGS4. HEK293 M3R/inducible RGS4, carbachol calcium flux Fluo4; active compounds read low. B-score at 10 µM. 310,000 compounds, 0.92% hits. AID 463111;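 active means B-score of the integrated calcium signal more than 4 SD below the library mean, with starting fluorescence not abnormally high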;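 further: negative B-score means reduced calcium response which marks RGS4 activation or potentiation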
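Material: M3R-expressing HEK293 line, RGS4 induced by doxycycline | Schedule: Overnight RGS4 induction, 30 min dye load 37 °C, 20 min compound RT | Measured by: Fluo4 fluorescence kinetic imaging of calcium | Read-out: Integrated calcium ratio converted to B score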
RGS4 block – human RGS4 inhibition; P49798; HEK293 M3R/RGS4 inducible, Fluo-4 calcium flux; active compounds read high; triggered by carbachol at its EC20; B-score at 10 µM; 310,000 compounds, 0.45% hits; AID 463165;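 active means B-score, a plate-corrected calcium signal, over three deviations above library mean, with baseline fluorescence within five deviations of library mean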;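 further: RGS4 expression induced by doxycycline in cells with stable M3 receptor; B-score is computed from the integrated fluorescence ratio over baseline after carbachol; higher B-score means a larger calcium signal and so more RGS4 inhibition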
Target sequence (P49798 whole entry, looked up): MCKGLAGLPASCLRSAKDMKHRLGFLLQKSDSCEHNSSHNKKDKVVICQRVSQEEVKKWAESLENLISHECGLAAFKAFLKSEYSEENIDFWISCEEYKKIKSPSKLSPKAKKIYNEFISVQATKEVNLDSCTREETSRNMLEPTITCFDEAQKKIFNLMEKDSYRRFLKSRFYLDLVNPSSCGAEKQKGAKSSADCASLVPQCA
MrgX1 allo act – allosterically activates human MrgX1 receptor signaling; Q96LB2; MrgX1-HEK293, Fluo-4 calcium flux, FDSS; active compounds read high; B-score at 10 µM; 310,000 compounds, 0.63% hits; AID 588675;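 active means plate-corrected calcium response at least 3 library SD above typical, normal starting fluorescence, not activating the receptor alone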;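 further: compound read alongside a low EC10 to EC30 dose of BAM8-22 agonist; peak minus trough fluorescence over baseline measured at the second addition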
MrgX1 antag – human MrgX1 receptor antagonism, primary screen. AID 588676. B-score at 10 µM. 310,000 compounds, 1.3% hits. MRGX1-HEK293 calcium flux, Fluo-4, BAM8-22 antagonism; active compounds read low. Q96LB2;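 active means calcium-response B-score plate-corrected more than 3 library SD below zero, starting fluorescence within 5 deviations, no agonist response on first addition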;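 further: peak minus trough fluorescence over baseline after final BAM8-22 challenge near maximal dose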
MrgX1 ant reconf – human MrgX1 receptor antagonism, re-confirmation screen; MrgX1-HEK293, BAM8-22 calcium flux, Fluo-4; active compounds read low; shares compounds with MrgX1 antag; remaining BAM8-22 calcium response % of control (active compounds read low), % at 10 µM; 2,300 compounds, 19% hits; AID 602420;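 active means remaining agonist calcium response no higher than 100% minus 3 SD of agonist-only control wells, with starting fluorescence near control levels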;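 further: agonist BAM8-22 given at a near maximal EC90 to ECmax level; peak minus minimum fluorescence divided by baseline after agonist addition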
HEK293 Ca flux – activity in parental HEK293 cells lacking MrgX1 | Fluo-4 calcium fluorescence, FDSS | fluorescence ratio F(max-min)/F0 at 10 µM | AID 624111 | shares compounds with MrgX1 antag | 4,000 compounds, 2% hits;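 active means duplicate-averaged calcium fluorescence ratio at least three times the standard deviation of buffer wells, a nonspecific response in parental cells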
HEK293 Ca counter – activity in parental HEK293 cells without MrgX1. shares compounds with MrgX1 antag. parental HEK293 calcium flux, Fluo-4 fluorescence ratio; active compounds read high. fluorescence ratio F(max-min)/F0 at 10 µM. 4,000 compounds, 0.4% hits;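 active means calcium fluorescence ratio, averaged over duplicates, at least 3 SD of the buffer-well ratio, meaning a nonspecific response in receptor-free cells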;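 further: untransfected parental HEK293 lacking MrgX1 used as counterscreen for MrgX1 allosteric activators; fluorescence change taken during the second addition on a kinetic imager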
HEK293 Ca cntr2 – MrgX1 activator counter-screen hit in parental HEK293 cells; 4,000 compounds, 8.7% hits; AID 624115; shares compounds with MrgX1 antag; fluorescence ratio F(max-min)/F0 at 10 µM; Fluo-4 calcium fluorescence (FDSS); active compounds read high;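 active means calcium fluorescence ratio at least three times the spread of buffer wells, meaning a non-specific response in parental cells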
Active calls of the source: *; i = inactive; . = no result shown. This is a sample that favours compounds with a hit; in the whole collection about 3.5% have one here.

SMILES	MrgX1 agonist	RGS4 pot	RGS4 block	MrgX1 allo act	MrgX1 antag	MrgX1 ant reconf	HEK293 Ca flux	HEK293 Ca counter	HEK293 Ca cntr2
COc1cc2nc(Nc3ccc(F)cc3)nc(N)c2cc1OC	i	i	i	i	-6.1*	66%*	i	i	i
Cc1cccc2sc(N(CCN3CCOCC3)C(=O)CCS(=O)(=O)c3ccccc3)nc12	i	i	i	i	i	.	.	.	.
COc1cccc(CC(=O)OCC(=O)N(C)CC(=O)Nc2ccc(F)cc2)c1	i	i	i	i	i	.	.	.	.
CC1=NNC(=O)/C1=C\c1cn(-c2ccccc2)nc1-c1ccc(F)cc1	.	i	i	.	.	.	.	.	.
O=C(O)CCN1C(=O)NC2(CCCC2)C1=O	i	i	i	i	-7.3*	i	i	i	i
COc1ccc2cc(/C=C/C(=O)N3CCN(CC(=O)N4CCCCCC4)CC3)ccc2c1	i	i	i	i	i	.	.	.	.
COCC(C)NC(=O)c1cc(-c2ccc(O)cc2)on1 (stereo not given)	i	i	i	i	-6*	i	i	i	i
Cc1ccc2nc(C(C)O)[nH]c2c1 (stereo not given)	i	i	i	i	-7.1*	64%*	i	i	i
Cc1cc2cc3c(cc2nc1SCC(=O)N1c2ccccc2CC1C)OCO3 (stereo not given)	i	i	i	i	-5*	84%*	i	i	i
CCC(CC)N1CCN(C(=O)c2cc(OC)c(OC)c(OC)c2)CC1	i	i	i	i	i	.	.	.	.
COc1ccc(Cl)cc1NC(=O)NCc1ccccn1	i	i	i	i	i	.	.	.	.
COc1c(-c2ccc(O)cc2)oc2cc(O)cc(O)c2c1=O	i	.	.	i	i	.	.	.	.
CCC(Sc1nc2c(cnn2-c2ccccc2)c(=O)[nH]1)C(=O)OC (stereo not given)	i	i	i	i	-5.2*	82%*	i	i	i
CCN1CC=C2C(C#N)=C(N)C(C#N)(C#N)[C@H](c3cccc(OC)c3OC)[C@H]2C1	i	i	i	i	i	.	.	.	.
Cn1cnnc1SCC(=O)Nc1ccc(OC(F)F)cc1	i	i	i	i	-4.9*	84%*	i	i	i
Cc1cc(C)n2nc(C(=O)OCC(=O)c3ccc(F)cc3)nc2n1	i	i	i	i	i	.	.	.	.
CCOC(=O)CCc1c(C)nc2cc(-c3ccc(Cl)cc3)[nH]n2c1=O	i	i	i	i	-6*	i	i	i	i
Cc1cc2oc(=O)cc(CN3CCN(Cc4ccc5c(c4)OCO5)CC3)c2cc1C	i	i	i	i	i	.	.	.	.
COc1ccc(-c2cc(C(=O)N3CCN(C(c4ccccc4)c4ccccc4)CC3)no2)cc1OC	i	i	i	i	-5.3*	i	i	i	i
O=C(NCCNC(=O)c1ccc(Cl)cc1Cl)c1ccco1	i	i	i	i	i	.	.	.	.
CC1=Nc2ccccc2/C1=C/c1nc(-c2ccc(C)s2)oc1O	i	i	i	i	-6.1*	57%*	i	i	i
N#CCSc1nnc(Cc2ccc3c(c2)OCO3)o1	i	i	i	i	-5.4*	i	i	i	i
CC(=O)c1sc(NC(=O)COc2ccc(Cl)cc2Cl)nc1C	i	i	i	i	-4.7*	i	i	i	i
CCOC(=O)c1c(CC(C)C)csc1N	i	i	i	i	i	.	.	.	.
COc1ccc2c(c1)CCCN2C(N)=O	i	i	i	i	-4.9*	i	i	i	i
SMILES	MrgX1 agonist	RGS4 pot	RGS4 block	MrgX1 allo act	MrgX1 antag	MrgX1 ant reconf	HEK293 Ca flux	HEK293 Ca counter	HEK293 Ca cntr2
Cc1cccc2cc(-c3nc4ccc(C(=O)O)cc4[nH]3)c(=O)oc12	i	i	i	i	i	.	.	.	.
CC12CCC(=O)N1C(C(=O)Nc1nc(-c3ccccc3Cl)cs1)CS2 (stereo not given)	i	i	i	i	i	.	.	.	.
CC(Cc1cccs1)NC(=O)Nc1cccc(Cl)c1 (stereo not given)	i	i	i	i	i	.	.	.	.
COc1ccc(-n2c(Cc3cccn3C)nnc2SCC(=O)Nc2ccc(C)c(Cl)c2)cc1	i	i	i	i	-4.8*	i	i	i	i
Cn1c(CC(=O)Nc2ccccc2C(F)(F)F)c(Sc2ccccc2)c2ccccc21	i	i	i	i	i	.	.	.	.
CCN(CC(=O)Nc1c(F)cccc1F)C(=O)c1cc(C)oc1C	i	i	i	i	i	.	.	.	.
CC1(C)CC(=O)C(=Cc2cn(CCC#N)nc2-c2ccc(Cl)cc2)C(=O)C1	i	i	i	i	i	.	.	.	.
O=C(Oc1ccc(Cl)c2cccnc12)N1CCCCC1	i	i	i	i	-5.5*	i	i	i	i
CCOc1ccc(S(=O)(=O)NC(=O)c2ccccc2)cc1	i	i	i	i	i	.	.	.	.
Cc1ccc(CNC(=O)CCc2cn(C)c3ccccc23)cc1	i	i	i	i	i	.	.	.	.
CC(C)(C)NS(=O)(=O)c1ccc(CCC(=O)Nc2ccc3c(c2)OCCO3)cc1	i	i	i	i	-4.7*	i	i	i	i
CC(/C=N\NC(=O)Cn1c(C)nc2ccccc21)=C\c1ccccc1	i	i	i	i	-11*	i	i	i	i
O=C(O)CCNC(=O)C12CC3CC(CC(C3)C1)C2	i	i	i	i	-8.1*	i	i	i	i
COc1ccc2oc(C(=O)OCC(=O)NCc3ccccc3OC)c(C)c2c1	i	i	i	i	-5.1*	i	i	i	i
O=C(CSc1nnc(CNC(=O)c2ccccc2)o1)NCc1ccccc1Cl	i	i	i	i	-6.6*	i	i	i	i
OCCCNc1cc(-c2ccnc(Nc3cccc(Cl)c3)n2)ccn1	i	i	i	i	-4.9*	60%*	i	i	i

Compound activity: PubChem, Johns Hopkins Ion Channel Center
